According to ChEMBL document CHEMBL3352597, “Heck products of parthenolide and melampomagnolide-B as anticancer modulators that modify cell cycle progression” (Eur J Med Chem, 2014):
≈ marks a conversion by molar mass, not a printed value. Each block holds one molecule with its values, some of them ahead of it. Calls of active or inactive are those of the source. The calls are words filed in the database; no cut-off is given here.

Assays:
[1] = Solubility in serum (unknown origin); assay type: ADME
Oocyte [2] = test: Inhibition of immature stage VI Xenopus oocyte maturation assessed as inhibition of progesterone-mediated maturation measured as germinal vesicle (nuclear) breakdown at 100 uM after overnight incubation; assay type: functional, cell-based
Summary of the method: (§1)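 Oocytes (20 per well) pre-treated overnight with compound (100 μM final, DMSO) or DMSO vehicle, then stimulated with 2 μg/ml progesterone. GVBD (animal-pole white spot) scored at the time 50% of DMSO controls reach GVBD. Rate relative to control: 1.0 means no difference, above 1.0 acceleration, below 1.0 delay, 0.0 no maturation. Differences over 20% followed up.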

Oocyte [3] = test: Induction of immature stage VI Xenopus oocyte maturation assessed as stimulation of progesterone-mediated maturation measured as germinal vesicle (nuclear) breakdown at 100 uM after overnight incubation; assay type: functional, cell-based; summary of the method: as §1

solubility [1]: 169 µM (≈ 42 µg/mL)
Compound: C=C1C(=O)O[C@@H]2C3O[C@]3(C)CC/C=C(\C)CC[C@@H]12 (stereo partly drawn)

Compound: C[C@@]12CC/C=C(/CO)CC[C@@H]3/C(=C\c4ccsc4)C(=O)O[C@@H]3[C@@H]1O2
inhibition (Oocyte [2]): Active

Compound: C[C@@]12CC/C=C(/CO)CC[C@@H]3/C(=C\c4ccc(N)cc4)C(=O)O[C@@H]3[C@@H]1O2
Activity (Oocyte [3]): Active
